PMC4059944 (Nature, 2014)
Several values for one entry are separate records, joined by “and”; a condition that tells them apart may be missing. Identical values can stand only once. Ends that are not written are not given here.

How the values were obtained:
SEC-MALS = biological target: the molecule itself; test: SEC-MALS
[1] = biological target: T1, fluorescein-labelled yeast Sld5 peptide (1-19) (S. cerevisiae); test: fluorescence polarisation
T1 peptide: fluorescein-MDINIDDILAELDKETTAV

[2] = Multi-angle laser scattering; format: physicochemical, yeast (S. cerevisiae); conditions: size exclusion chromatography - MALS
How it was run: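 Recombinant His-tagged full-length yeast Ctf4, expressed in E. coli BL21(DE3)-CodonPlus (1 mM IPTG, 37°C, 2 h), purified by Ni-NTA, Mono Q ion exchange and Superdex 200 gel filtration. About 100 μg loaded onto an HPLC size-exclusion column equilibrated in 150 mM NaCl, 20 mM Tris pH 8.0, 1 mM DTT. Eluate read by 8-angle light scattering and refractive index detectors.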

[3] = Native mass spectrometry, oligomeric state; format: physicochemical, yeast (S. cerevisiae); conditions: nano-electrospray, 500 mM ammonium acetate
[4] = biological target: T2, Ctf4 N-terminal deletion (Ctf4CTD, aa 461-927) (S. cerevisiae, UniProt Q01454 461-927); test: negative-stain single-particle electron microscopy
T2 sequence: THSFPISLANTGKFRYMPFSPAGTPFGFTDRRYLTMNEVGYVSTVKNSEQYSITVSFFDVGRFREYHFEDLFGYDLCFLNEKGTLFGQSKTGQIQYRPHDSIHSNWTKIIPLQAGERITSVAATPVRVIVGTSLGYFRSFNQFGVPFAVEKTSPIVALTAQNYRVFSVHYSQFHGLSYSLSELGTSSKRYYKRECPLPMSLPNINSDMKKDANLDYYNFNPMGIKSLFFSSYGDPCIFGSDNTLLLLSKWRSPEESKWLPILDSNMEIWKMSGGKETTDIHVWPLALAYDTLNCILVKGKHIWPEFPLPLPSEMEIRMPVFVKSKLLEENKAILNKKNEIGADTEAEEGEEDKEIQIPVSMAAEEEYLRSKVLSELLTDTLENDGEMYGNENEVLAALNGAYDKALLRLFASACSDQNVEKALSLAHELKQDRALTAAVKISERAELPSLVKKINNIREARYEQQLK

Ctf4CTD = test: Analytical gel filtration of Ctf4CTD - GINS; format: binding, yeast (S. cerevisiae); conditions: Superdex S200, 20 mM HEPES pH 7.2, 140 mM KCl, full-length or N-terminally truncated Sld5

B1: Ctf4CTD (yeast Ctf4 amino acids 471 to 927) (domain or fragment)
chain: TGKFRYMPFSPAGTPFGFTDRRYLTMNEVGYVSTVKNSEQYSITVSFFDVGRFREYHFEDLFGYDLCFLNEKGTLFGQSKTGQIQYRPHDSIHSNWTKIIPLQAGERITSVAATPVRVIVGTSLGYFRSFNQFGVPFAVEKTSPIVALTAQNYRVFSVHYSQFHGLSYSLSELGTSSKRYYKRECPLPMSLPNINSDMKKDANLDYYNFNPMGIKSLFFSSYGDPCIFGSDNTLLLLSKWRSPEESKWLPILDSNMEIWKMSGGKETTDIHVWPLALAYDTLNCILVKGKHIWPEFPLPLPSEMEIRMPVFVKSKLLEENKAILNKKNEIGADTEAEEGEEDKEIQIPVSMAAEEEYLRSKVLSELLTDTLENDGEMYGNENEVLAALNGAYDKALLRLFASACSDQNVEKALSLAHELKQDRALTAAVKISERAELPSLVKKINNIREARYEQQLK
- stoichiometry N (SEC-MALS): 3
- fold tighter association than the Pol1 motif [1]: ~5 fold
- oligomeric state in solution (MALS) [2]: stable trimer in solution
- oligomeric state in solution (native mass spectrometry) [3]: stable trimer in solution

B2: GINSPsf1ΔC (Strep III-tagged, for electron microscopy) (complex)
chain 1: MGYYDIDDVLADGTEFPCKFQYDIPGLGYLENNPGRPITKNTKLSLPLWLARILAIVGGDEALVDEEPVPFVELLPPDMFSTKVMNAIKTDPVALDLHSINSHFFSLAIKWIMLFSEKELANVVSELLLQRAQELNHHASSLSIDLNADSTGKNSANTNIATSTFLLKLEEMEKEIYKKSHESYKDTKRWMFKK
chain 2: MYGDLGNKLVLEAKRTKQLYARSNQDVNLPMYHEDIIRNILKEVSNLRKNTEYLKEQQQLGMLDDKVAKCQYFVTLLCMERNKRCLLAYQRLRTDILDSMAWNNNGLDLMSSITFSQQDTNNLSHQEQEYLKEYCDLITDLKSGDLVDIDLSGSLVPPSDVFID
chain 3: MSLPAHLQQTFSPEEIQFIVENEPIKIFPRITTRQKIRGDDRGTGNHTRWQLITTDDKALNNMVAMRSTEVVLWIALLLKQQSKCSIVAPQWLTTKELDRKIQYEKTHPDRFSELPWNWLVLARILFNKAKDDFHDPIHELRGKIQDLREIRQIKVLKGLKYLNESHLQLDNLSLLEINELRPFITEIMDKLREIHTASLTAGTENDEEEFNI
chain 4: MDINIDDILAELDKETTAVDSTKITQGSSSTTHRDANTIVGSSLDLNDKTQIYVSPQQDFSDLMKSWKNERCSPELLPYPHQLMKRLLNRISMQSQLIENISMGFLDMQNASNANPPMPNESKLPLLCMETELERLKFVIRSYIRCRLSKIDKFSLYLRQLNEDENSLISLTDLLSKDEIKYHDTHSLIWLKLVNDSILKYMPEELQAINDTEGSVNMIDEPDWNKFVFIHVNGPPDGKWNEDPLLQENEFGKPCYTVTIPDLKEEVELTIGSIYVMRYEVIRDLLRDDKVALI
- stoichiometry N [4]: 1 copies of GINS per Ctf4CTD trimer and 2 copies of GINS per Ctf4CTD trimer and 3 copies of GINS per Ctf4CTD trimer
- Ctf4 - GINS interaction (Ctf4CTD): dependent upon the unstructured tail at the N-terminus of the Sld5 subunit of GINS
